From ChEMBL document CHEMBL1125495, “Inhibitors of human renin with C-termini derived from amides and esters of alpha-mercaptoalkanoic acids” (J Med Chem, 1992)
One block for each compound: values may come before it.

Assays:
Renin = target: T1, Renin (Homo sapiens, UniProt P00797); assay: Inhibition of human plasma renin; type: cell-free
T1 sequence (P00797 whole entry): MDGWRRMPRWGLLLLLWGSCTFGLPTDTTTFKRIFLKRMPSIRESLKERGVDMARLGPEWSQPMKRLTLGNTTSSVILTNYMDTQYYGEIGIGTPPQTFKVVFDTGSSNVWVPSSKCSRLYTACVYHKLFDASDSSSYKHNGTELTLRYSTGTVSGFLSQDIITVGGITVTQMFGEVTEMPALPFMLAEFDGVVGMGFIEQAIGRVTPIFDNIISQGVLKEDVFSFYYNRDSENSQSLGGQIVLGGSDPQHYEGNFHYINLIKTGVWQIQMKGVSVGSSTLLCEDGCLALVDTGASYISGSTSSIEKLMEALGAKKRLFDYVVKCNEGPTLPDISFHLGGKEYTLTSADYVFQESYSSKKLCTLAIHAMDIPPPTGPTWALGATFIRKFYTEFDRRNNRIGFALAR

Rhesus monkey [1] = assay: Half life of hypotensive effect in sodium deficient rhesus monkeys after iv administration (dose 0.31 mg/kg).; type: functional, organism-based; set-up: dose 0.31 mg/kg; details: Cercopithecidae
How it was run: (§1)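 Conscious male and female rhesus monkeys (N = 2) with chronic arterial access ports for direct MAP and heart-rate monitoring, and venous catheters for dosing. Animals were kept on a low-sodium diet, given furosemide the evening before, and fasted 18 h before and during the study. Compound was given iv in 0.05% acetic acid/5% dextrose/H2O, 20 min after a vehicle control dose. Peak changes were averaged, and the hypotensive half-life was read from time plots.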

Rhesus monkey [2] = assay: In vivo effect on heart rate(peak deltaHR) in sodium deficient rhesus monkeys after iv administration (dose 0.31 mg/kg).; type: functional, Cercopithecidae; how it was run: as §1
Rhesus monkey [3] = assay: In vivo effect on mean arterial pressure(peak deltaMAP) in sodium deficient rhesus monkeys after iv administration (dose 0.31 mg/kg).; type: functional, Cercopithecidae, Artery; how it was run: as §1
Renin (Homo sapiens) [4] = target: T2, Renin (Homo sapiens) (UniProt P00797); details: Cercopithecidae; Plasma; at 0.63 mg/kg
T2 sequence (whole entry): T1 sequence (P00797 whole entry)

Renin (Homo sapiens) [5] = target: T2, Renin (Homo sapiens); assay: In vivo inhibition of plasma renin activity in sodium deficient rhesus monkeys after iv administration (dose 0.063 mg/kg, determined at peak deltaMAP).; type: functional, organism-based; set-up: dose 0.063 mg/kg; details: Cercopithecidae, target entry is the homologue from another species, at 0.063 mg/kg
How it was run: (§2)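 Sodium-deficient rhesus monkeys (N = 2) were kept on a low-sodium diet, given furosemide the evening before, and fasted 18 h. Compound was given iv through a venous catheter in 0.05% acetic acid/5% dextrose/H2O, 20 min after vehicle. Blood was drawn periodically via an arterial access port for plasma renin activity. Percent inhibition was taken at peak ΔMAP.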

Rhesus monkey [6] = assay: In vivo effect on heart rate(peak deltaHR) in sodium deficient rhesus monkeys after iv administration (dose 0.063 mg/kg).; type: functional, Cercopithecidae; how it was run: as §1
Rhesus monkey [7] = assay: In vivo effect on mean arterial pressure(peak deltaMAP) in sodium deficient rhesus monkeys after iv administration (dose 0.063 mg/kg).; type: functional, Cercopithecidae, Artery; how it was run: as §1
Rhesus monkey [8] = assay: Half life of hypotensive effect in sodium deficient rhesus monkeys after iv administration (dose 0.063 mg/kg).; type: functional, organism-based; set-up: dose 0.063 mg/kg; details: Cercopithecidae; how it was run: as §1
Renin (Homo sapiens) [9] = target: T2, Renin (Homo sapiens); assay: In vivo inhibition of plasma renin activity in sodium deficient rhesus monkeys after iv administration (dose 0.34 mg/kg, determined at peak deltaMAP).; type: functional, organism-based; set-up: dose 0.34 mg/kg; details: Cercopithecidae, target entry is the homologue from another species, at 0.34 mg/kg
Rhesus monkey [10] = assay: In vivo effect on heart rate(peak deltaHR) in sodium deficient rhesus monkeys after iv administration (dose 0.34 mg/kg).; type: functional, Cercopithecidae
Rhesus monkey [11] = assay: In vivo effect on mean arterial pressure(peak deltaMAP) in sodium deficient rhesus monkeys after iv administration (dose 0.34 mg/kg).; type: functional, Cercopithecidae, Artery
Rhesus monkey [12] = assay: Half life of hypotensive effect in sodium deficient rhesus monkeys after iv administration (dose 0.34 mg/kg).; type: functional, organism-based; set-up: dose 0.34 mg/kg; details: Cercopithecidae
Renin (Homo sapiens) [13] = target: T2, Renin (Homo sapiens); assay: In vivo inhibition of plasma renin activity in sodium deficient rhesus monkeys after iv administration (dose 0.1 mg/kg, determined at peak deltaMAP).; type: functional, organism-based; set-up: dose 0.1 mg/kg; details: Cercopithecidae, target entry is the homologue from another species, at 0.1 mg/kg; how it was run: as §2
Rhesus monkey [14] = assay: Half life of hypotensive effect in sodium deficient rhesus monkeys after iv administration (dose 0.1 mg/kg).; type: functional, organism-based; set-up: dose 0.1 mg/kg; details: Cercopithecidae; how it was run: as §1
Rhesus monkey [15] = assay: In vivo effect on heart rate(peak deltaHR) in sodium deficient rhesus monkeys after iv administration (dose 0.1 mg/kg).; type: functional, Cercopithecidae; how it was run: as §1
Rhesus monkey [16] = assay: In vivo effect on mean arterial pressure(peak deltaMAP) in sodium deficient rhesus monkeys after iv administration (dose 0.1 mg/kg).; type: functional, Cercopithecidae, Artery; how it was run: as §1

- IC50 (Renin): 34 nM
SMILES: CC(C)(C)OC(=O)N[C@@H](Cc1ccccc1)C(=O)N[C@@H](Cc1c[nH]cn1)C(=O)N[C@@H](CC1CCCCC1)[C@@H](O)CS(=O)(=O)CC(=O)NC1CCN(Cc2ccccc2)CC1

- inhibition (Renin (Homo sapiens) [4]): 86%
SMILES: CN1CCN(C(=O)CSC[C@H](O)[C@H](CC2CCCCC2)NC(=O)[C@H](Cc2c[nH]cn2)NC(=O)[C@H](Cc2ccccc2)NC(=O)OC(C)(C)C)CC1
- T1/2 (Rhesus monkey [1]): < 10 min
- Peak deltaHR (Rhesus monkey [2]): 4 beats min-1
- Peak deltaMAP (Rhesus monkey [3]): -25 mmHg

- IC50 (Renin): 92 nM
SMILES: CC(C)(C)OC(=O)N[C@@H](Cc1ccccc1)C(=O)N[C@@H](Cc1cnc[nH]1)C(=O)N[C@@H](CC1CCCCC1)[C@@H](O)CSCC(=O)NCc1ccncc1

- IC50 (Renin): 4.2 nM
SMILES: CC(C)(C)OC(=O)N[C@@H](Cc1ccccc1)C(=O)N[C@@H](Cc1c[nH]cn1)C(=O)N[C@@H](CC1CCCCC1)[C@@H](O)CS(=O)(=O)CC(=O)NC1C[N+]2([O-])CCC1CC2 (some centres not stated)

- IC50 (Renin): 73 nM
SMILES: CC(C)CC(SC[C@H](O)[C@H](CC1CCCCC1)NC(=O)[C@H](Cc1cnc[nH]1)NC(=O)[C@H](Cc1ccccc1)NC(=O)OC(C)(C)C)C(=O)NCCN1CCOCC1 (some centres not stated)

- IC50 (Renin): 88 nM
SMILES: CC(C)CC(C(=O)NCCN1CCOCC1)[S+]([O-])C[C@H](O)[C@H](CC1CCCCC1)NC(=O)[C@H](Cc1cnc[nH]1)NC(=O)[C@H](Cc1ccccc1)NC(=O)OC(C)(C)C (some centres not stated)

- inhibition (Renin (Homo sapiens) [5]): 94%
- IC50 (Renin): 7.2 nM
SMILES: CC(C)(C)S(=O)(=O)[C@@H](Cc1ccccc1)C(=O)N[C@@H](Cc1c[nH]cn1)C(=O)N[C@@H](CC1CCCCC1)[C@@H](O)CS(=O)(=O)CC(=O)NCCN1CCOCC1
- Peak deltaHR (Rhesus monkey [6]): -13 beats min-1
- Peak deltaMAP (Rhesus monkey [7]): -20.5 mmHg
- T1/2 (Rhesus monkey [8]): < 10 min

- inhibition (Renin (Homo sapiens) [9]): 95%
SMILES: CC(C)(C)OC(=O)N[C@@H](Cc1ccccc1)C(=O)N[C@@H](Cc1c[nH]cn1)C(=O)N[C@@H](CC1CCCCC1)[C@@H](O)CSc1nnnn1CCc1ccncc1
- Peak deltaHR (Rhesus monkey [10]): 1 beats min-1
- Peak deltaMAP (Rhesus monkey [11]): -22 mmHg
- T1/2 (Rhesus monkey [12]): < 10 min

- inhibition (Renin (Homo sapiens) [13]): 88%
SMILES: CC(C)(C)OC(=O)N[C@@H](Cc1ccccc1)C(=O)N[C@@H](Cc1c[nH]cn1)C(=O)N[C@@H](CC1CCCCC1)[C@@H](O)CS(=O)(=O)CC(=O)NCCN1CCOCC1
- T1/2 (Rhesus monkey [14]): < 10 min
- Peak deltaHR (Rhesus monkey [15]): -18 beats min-1
- Peak deltaMAP (Rhesus monkey [16]): -15 mmHg
